Screening data from PubChem.
An excerpt weighted towards active compounds, which were near 2% of everything screened.
HCV core dimer – blocks dimerization of HCV core protein; TR-FRET GST/Flag-core106 dimerization, 1536-well; inhibition, % at 5 µM; 300,000 compounds, 0.33% hits; AID 1899;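 active = inhibition above the mean of all tested compounds plus 3 SD, set per screening campaign, cut at about 45% in these data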
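Assay system: GST-tagged and Flag-tagged HCV core protein residues 1-106 / Times: compound-protein-antibody incubation 4 h at 22.5 °C / Signal: time-resolved FRET, ex 340 nm, em 617 and 671 nm / Evaluation: % inhibition based on acceptor/donor emission ratio / Benchmarks: wells lacking GST-core106 and wells with excess unlabelled core106 / Repeats: singlicate, one well per compound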
eIF4H inh – inhibitors of RNA binding by human eIF4H; Q15056; eIF4H fluorescence polarization binding assay; inhibition, % at 35 µM; 290,000 compounds, 0.94% hits;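 also: calls also rest on retests at 20 µM and on dose response follow-up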
PABP FP inh – PABP-poly(A) binding inhibition; P11940; AID 2014; inhibition, % at 35 µM; 290,000 compounds, 1% hits; PABP-poly(A) RNA binding, fluorescence polarization;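 also: calls also rest on retests at 20 µM and on dose response follow-up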
NS3 helicase inh – HCV NS3 helicase inhibition | 290,000 compounds, 0.56% hits | NS3 helicase DNA unwinding, Cy5 molecular beacon fluorescence | inhibition, % at 10.9 µM | AID 1800;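 active = inhibition above the mean of all tested compounds plus 3 SD, set per campaign, cut at about 35% in these data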
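Compound dosing – single dose, 10.9 µM nominal final, DMSO 0.8% final · System – NS3 helicase fragment of HCV · Buffer or medium – MOPS pH 6.5, MgCl2, DTT, Tween20, BSA · Signal – Cy5 beacon fluorescence read at start and 1 h · Also added – annealed dual-labelled DNA beacon duplex, ATP-started · Schedule – 1 h at 25 °C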
DNA FID counter – counter-screen for HCV NS3 helicase inhibitors: DNA intercalator displacement | DNA fluorescent intercalator displacement, fluorescence | inhibition, % at 7.9 µM | 290,000 compounds, 0.17% hits; in the data active = inhibition above about 37%;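 also: higher means more ethidium bromide displaced from hairpin DNA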
MLLE-PAM2 inh – blocks PAM2 peptide binding to the PABP1 MLLE domain; inhibition, % at 20 µM; P11940; GST-MLLE / FITC-PAM2 fluorescence polarization; 360,000 compounds, 0.36% hits; AID 588489; in the data active = inhibition above about 35%, passing the limit was not always enough
Numbers stand for hits; n = inactive; u = inconclusive; x = no result shown; + = active, no number. Unless noted, no rule for the calls is given here.

SMILES | HCV core dimer | eIF4H inh | PABP FP inh | NS3 helicase inh | DNA FID counter | MLLE-PAM2 inh
Cn1c(CNc2ccccc2O)nc2ccccc21 | n | 86 | 69 | n | n | n
CC1CCCC(C)N1C(=O)COC(=O)COc1ccc(C#N)cc1 (stereo unspecified) | x | x | x | x | x | n
CC(=O)N1CCc2c(sc(NC(=O)c3cccc(N4C(=O)CCC4=O)c3)c2C(N)=O)C1 | n | n | 1.5 | n | n | n
COc1ccc(N2CSC3=C(C#N)C(c4cccs4)CC(=O)N3C2)cc1 (stereo unspecified) | n | 15 | 62 | n | n | n
COCCNC(=O)C1(C)CCN(C(=O)c2cc(C)nn2C(C)(C)C)C1 (stereo unspecified) | x | x | x | x | x | n
Cc1ccc(NC(=O)CCc2nnc3ccc(N4CCC5(CC4)OCCO5)nn23)cc1F | n | n | n | n | n | n
CCC1(C)Cc2ccccc2/C(=C/C(=O)N2CCCCC2)N1 (stereo unspecified) | n | n | 66 | n | n | n
COc1ccccc1S(=O)(=O)N(C)C[C@@H]1OCc2cnnn2CCCC(=O)N([C@H](C)CO)C[C@@H]1C | x | x | x | x | x | n
N#C/C(=C/c1cccn1-c1cccc(C(=O)O)c1)c1ccc(Cl)cc1 | n | n | 34 | n | n | n
CCCCC(=O)N(C)c1c(CC)nc2c(OCc3cccc(Cl)c3)cccn12 | x | x | x | x | x | n
COC(=O)CCCCCCCCCC[N+]1(C)CCCCC1 | n | n | n | n | n | n
Cc1cc(C)c(S(=O)(=O)/N=C2/C=C(Sc3ncn[nH]3)C(=O)c3ccccc32)cc1C | n | n | n | n | n | 45
Cc1ccc(S(=O)(=O)NC(=O)C2(C)CCN2C(=O)C2CCCCC2)cc1 (stereo unspecified) | x | x | x | x | x | n
CN1C(=O)/C(=C/c2ccc(-c3ccccc3[N+](=O)[O-])o2)SC1=Nc1ccc(Cl)c(C(=O)O)c1 | n | 78 | n | n | n | n
CCOC(=O)c1c(C)oc2c1c(C=NCCO)c(O)c1ccccc12 | x | u | n | n | n | 51.7
Cc1ccccc1N=Cc1c(O)n(-c2nccs2)c(=O)c2ccccc12 | n | n | n | n | n | n
COc1cc(Cl)c(C)cc1NC(=O)CSc1sc2c(O)cc(=O)[nH]c2c1C#N | n | 71 | 44 | n | n | n
CCC(=O)Nc1ccc(Cl)c(NC(=S)NC(=O)COc2ccc(Cl)cc2)c1 | n | n | n | n | n | n
COCCNc1c2c(nc3ccccc13)CCC2 | n | n | n | n | n | n
O=C(NNC(=S)Nc1ccc(Br)cc1Cl)c1ccncc1 | n | n | n | n | n | 47
Cc1ccc(S(=O)(=O)Cc2ccc(C(=O)N3CCc4ccccc4C3)o2)cc1 | n | 89.5 | 50.9 | n | n | n
Cc1noc(C)c1C(=O)OC(C)C(=O)c1ccc(C(C)(C)C)cc1 (stereo unspecified) | x | x | x | x | x | n
O=C(COC(=O)CCC(NC(=O)OCc1ccccc1)C(=O)OCC(=O)Nc1ccccc1)Nc1ccccc1 (stereo unspecified) | n | n | 59 | n | n | n
Cc1ccccc1-c1csc(C(C)(O)c2ccc(F)c(F)c2)n1 (stereo unspecified) | x | x | x | x | x | n
Cc1ccc2c(c1)c1c3n2CCN=C3CCC1 | n | 58.8 | 76.1 | n | n | n
SMILES | HCV core dimer | eIF4H inh | PABP FP inh | NS3 helicase inh | DNA FID counter | MLLE-PAM2 inh
COC(=O)c1cccc(NC(=S)Nc2ccc(Cl)c(Cl)c2)c1 | n | n | n | n | n | n
CCOC(=O)c1cc(C)sc1/N=C/C1C(=O)CCCC1=O | n | n | n | n | n | n
CCOC(=O)N1CCc2[nH]c3ccc(C)cc3c2C1 | n | n | n | n | n | 56
CN(C(=O)c1ccc(Br)o1)C1(C)CCS(=O)(=O)C1 (stereo unspecified) | n | n | n | n | n | n
CC(=O)Nc1c(NC(C)C)c2ccccc2oc1=O | n | n | n | n | n | n
COc1ccc(CN2CCC[C@]3(N[C@H](c4ccc(C)cc4)[C@@H]4C(=O)N(C)C(=O)[C@@H]43)C2=O)cc1 | x | x | x | x | x | n
OC(CN1CCNCC1)Cn1ccc2ccccc21 (stereo unspecified) | n | n | n | n | n | x
O=C(CCN1CCN(c2ccccc2)CC1)N/N=C/c1ccc(O)c(O)c1O | x | n | 81.0 | n | n | n
COc1ccc(NC(=S)NC(=O)c2csnn2)cc1 | n | n | n | n | n | n
Cc1onc(-c2c(F)cccc2Cl)c1C(=O)OCC(=O)Nc1cccc(S(=O)(=O)N(C)C)c1 | x | x | x | x | x | n
CCOC(=O)CSc1nc(C2CC2)nc2ccccc12 | n | n | n | n | n | 36
OC[C@@H]1CN(Cc2cccnc2)C[C@H](n2cnc3c(NC4CCCC4)ncnc32)O1 | x | x | x | x | x | n
O=C(C/C=N\OCc1ccc([N+](=O)[O-])cc1)Nc1ccccc1 | n | n | n | n | n | n
Cc1ccc(S(=O)(=O)NC(=O)C2(C)CCN2C(=O)c2ccc(C(F)(F)F)nc2C)cc1 (stereo unspecified) | x | x | x | x | x | n
C#CC1(O)CCC2C3CCC4=Cc5oncc5CC4(C)C3CCC21C (stereo unspecified) | x | x | x | x | x | n
COc1ccc2c(c1)c1ccc3c(c1n2C)C(=O)C=CC3=O | x | n | n | n | n | 49
CC1CCN(C(=O)CSc2nc(C3CC3)nc3ccccc23)CC1 | n | n | n | n | n | n
CC(=O)N1CCc2[nH]c3ccc(C)cc3c2C1 | n | u | 35 | n | n | n
O=C(COC(=O)c1cncc(Br)c1)NCc1ccccc1Cl | n | n | 63 | n | n | n
O=C(COC(=O)c1ccccc1S(=O)(=O)N1CCCCC1)NCC(F)(F)F | n | + | 73 | n | n | n
Cc1ccc(NC(=O)CSc2nnc3c(n2)[nH]c2ccccc23)cc1 | n | n | n | n | n | n
COc1ccc(-c2cc(C(F)(F)F)c3c(n2)sc2c(O)cc(=O)[nH]c23)c(OC)c1 | 48 | n | n | n | n | n
COc1ccc2c(c1)C1C=CCC1C(c1cc3c(cc1Br)OCO3)N2 (stereo unspecified) | n | 70 | n | n | n | n
CC(/C=N/n1cnnc1)=C\c1ccco1 | n | n | + | n | n | n
Cc1ccc(-c2cc(C(=O)N/N=C/c3c[nH]c4ccccc34)n[nH]2)o1 | n | n | 59 | n | n | n
SMILES | HCV core dimer | eIF4H inh | PABP FP inh | NS3 helicase inh | DNA FID counter | MLLE-PAM2 inh
CC(C)C[C@@H](CN)NC(=O)c1nc[nH]c1C(=O)N[C@@H](C)C(=O)CNC[C@H](C)NC(=O)c1nc[nH]c1C(=O)N[C@@H](CC(C)C)C(=O)O | x | x | x | x | x | n
O=C(NNC(=O)c1cc2cc3ccccc3nc2s1)c1cccc(C(F)(F)F)c1 | n | 51 | n | n | n | n
Cc1ccnc(Nc2cccnc2)n1 | x | x | x | x | x | n
COC(=O)Cc1ccc(NC(=O)c2ccc3c(c2)C(=O)N(Cc2ccco2)C3=O)cc1 | n | n | n | n | n | n
Cc1cccc(C(O)c2ncc(-c3ccc(Cl)cc3)[nH]2)c1C (stereo unspecified) | x | x | x | x | x | n
Cc1ccc(-c2cc(C(=O)NC3=NCCS3)c3cc(Br)ccc3n2)o1 | 51 | n | n | n | n | x
NC(=O)Cc1ccc(C(=O)CSc2nnc(-c3ccncc3)n2C2CC2)s1 | x | x | x | x | x | n
O=C(CSc1ncn(-c2ccccc2)n1)Nc1ccc2c(c1)OCCO2 | n | n | n | n | n | 37
c1coc(-c2ncc[nH]2)c1 | n | 102.4 | 127.9 | n | n | n
O=C(COc1ccccc1Cl)c1ccc[nH]1 | 67 | u | n | n | n | n
CCOc1ccccc1NC(=O)Nc1ccc(OC)nc1 | x | n | 49 | n | n | 48
